Results taken from ChEMBL document CHEMBL1122018, “Synthesis and orexigenic activity of some 1-methyl-4-piperidylidene-Substituted pyrrolo[2,1-g][3] benzazepine and dibenzocycloheptene derivatives” (1982).

Experiments:
Format in all cases: functional
Felis catus [1] = test: Average food consumed at the dose of 0.063 mg/kg (po) using 10 cats per dose level at 30 min (control day/ test day); 13/120
Felis catus [2] = test: Average food consumed at the dose of 0.016 mg/kg (po) using 10 cats per dose level at 180 min (control day/ test day); 45/215
Felis catus [3] = test: Average food consumed at the dose of 0.063 mg/kg (po) using 10 cats per dose level at 180 min (control day/ test day); 50/190
Felis catus [4] = test: Average food consumed at the dose of 0.25 mg/kg (po) using 10 cats per dose level at 180 min (control day/ test day); 50/239
Felis catus [5] = test: Average food consumed at the dose of 0.25 mg/kg (po) using 10 cats per dose level at 30 min (control day/ test day); 38/175
In short: (§1)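 Cats given test compound suspended in 1% methylcellulose, or 1% methylcellulose placebo, by gavage 30 min before a preweighed test meal. Food was offered in surplus for 3 h, and intake was found by reweighing at 30, 60 and 180 min. Ten cats per dose, each dosed no more than once weekly. Test-day intake was compared with the preceding control day by two-tailed paired t test (p < 0.05); values are mean ± SD.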

Felis catus [6] = test: Average food consumed at the dose of 0.016 mg/kg (po) using 10 cats per dose level at 30 min (control day/ test day); 21/142
Felis catus [7] = test: Average food consumed at the dose of 0.50 mg/kg (po) using 10 cats per dose level at 30 min (control day/ test day); 39/204; details: dose 0.5 mg/kg; in short: as §1
Felis catus [8] = test: Average food consumed at the dose of 0.063 mg/kg (po) using 10 cats per dose level at 60 min (control day/ test day); 22/144
Felis catus [9] = test: Average food consumed at the dose of 0.50 mg/kg (po) using 10 cats per dose level at 60 min (control day/ test day); 35/219; details: dose 0.5 mg/kg; in short: as §1
Felis catus [10] = test: Average food consumed at the dose of 0.50 mg/kg (po) using 10 cats per dose level at 180 min (control day/ test day); 32/234; details: dose 0.5 mg/kg; in short: as §1
Felis catus [11] = test: Average food consumed at the dose of 0.25 mg/kg (po) using 10 cats per dose level at 60 min (control day/ test day); 39/212; in short: as §1
Felis catus [12] = test: Average food consumed at the dose of 0.016 mg/kg (po) using 10 cats per dose level at 60 min (control day/ test day); 31/168
Felis catus [13] = test: Average food consumed at the dose of 0.50 mg/kg (po) using 10 cats per dose level at 60 min (control day/ test day); 44/217; details: dose 0.5 mg/kg; in short: as §1
Felis catus [14] = test: Average food consumed at the dose of 0.063 mg/kg (po) using 10 cats per dose level at 30 min (control day/ test day); 28/137
Felis catus [15] = test: Average food consumed at the dose of 0.016 mg/kg (po) using 10 cats per dose level at 60 min (control day/ test day); 16/119
Felis catus [16] = test: Average food consumed at the dose of 0.016 mg/kg (po) using 10 cats per dose level at 30 min (control day/ test day); 16/91
Felis catus [17] = test: Average food consumed at the dose of 0.063 mg/kg (po) using 10 cats per dose level at 60 min (control day/ test day); 37/178
Felis catus [18] = test: Average food consumed at the dose of 0.016 mg/kg (po) using 10 cats per dose level at 180 min (control day/ test day); 33/182
Felis catus [19] = test: Average food consumed at the dose of 0.25 mg/kg (po) using 10 cats per dose level at 60 min (control day/ test day); 40/208; in short: as §1
Felis catus [20] = test: Average food consumed at the dose of 0.50 mg/kg (po) using 10 cats per dose level at 30 min (control day/ test day); 51/189; details: dose 0.5 mg/kg; in short: as §1
Felis catus [21] = test: Average food consumed at the dose of 0.063 mg/kg (po) using 10 cats per dose level at 180 min (control day/ test day); 62/219
Felis catus [22] = test: Average food consumed at the dose of 0.25 mg/kg (po) using 10 cats per dose level at 180 min (control day/ test day); 46/239
Felis catus [23] = test: Average food consumed at the dose of 0.25 mg/kg (po) using 10 cats per dose level at 30 min (control day/ test day); 33/172; in short: as §1
Felis catus [24] = test: Average food consumed at the dose of 0.50 mg/kg (po) using 10 cats per dose level at 180 min (control day/ test day); 46/243; details: dose 0.5 mg/kg; in short: as §1
Felis catus [25] = test: Average food consumed at the dose of 0.031 mg/kg (po) using 10 cats per dose level at 60 min (control day/ test day); 9/113
Felis catus [26] = test: Average food consumed at the dose of 0.031 mg/kg (po) using 10 cats per dose level at 30 min (control day/ test day); 25/67
Felis catus [27] = test: Average food consumed at the dose of 0.25 mg/kg (po) using 10 cats per dose level at 60 min (control day/ test day); 46/128; in short: as §1
Felis catus [28] = test: Average food consumed at the dose of 0.25 mg/kg (po) using 10 cats per dose level at 180 min (control day/ test day); 40/210
Felis catus [29] = test: Average food consumed at the dose of 0.25 mg/kg (po) using 10 cats per dose level at 30 min (control day/ test day); 37/98; in short: as §1
Felis catus [30] = test: Average food consumed at the dose of 0.50 mg/kg (po) using 10 cats per dose level at 180 min (control day/ test day); 35/194; details: dose 0.5 mg/kg; in short: as §1
Felis catus [31] = test: Average food consumed at the dose of 0.50 mg/kg (po) using 10 cats per dose level at 30 min (control day/ test day); 24/93; details: dose 0.5 mg/kg; in short: as §1
Felis catus [32] = test: Average food consumed at the dose of 0.031 mg/kg (po) using 10 cats per dose level at 180 min (control day/ test day); 34/172
Felis catus [33] = test: Average food consumed at the dose of 0.031 mg/kg (po) using 10 cats per dose level at 60 min (control day/ test day); 25/105
Felis catus [34] = test: Average food consumed at the dose of 0.50 mg/kg (po) using 10 cats per dose level at 60 min (control day/ test day); 23/129; details: dose 0.5 mg/kg; in short: as §1
Felis catus [35] = test: Average food consumed at the dose of 0.031 mg/kg (po) using 10 cats per dose level at 180 min (control day/ test day); 52/182
Felis catus [36] = test: Average food consumed at the dose of 0.031 mg/kg (po) using 10 cats per dose level at 30 min (control day/ test day); 18/88

CN1CCC(=C2c3ccccc3CCn3cccc32)CC1.O=C(O)C(=O)O gave an Average consumed (Felis catus [1]) of 52 g, an Average consumed (Felis catus [2]) of 159 g and an Average consumed (Felis catus [3]) of 133 g. The Average consumed (Felis catus [4]) was 175 g, the Average consumed (Felis catus [5]) was 91 g and the Average consumed (Felis catus [6]) was 77 g. The Average consumed (Felis catus [7]) was 117 g, the Average consumed (Felis catus [8]) was 74 g and the Average consumed (Felis catus [9]) was 137 g. For the same molecule, the Average consumed (Felis catus [10]) was 166 g, the Average consumed (Felis catus [11]) was 124 g and the Average consumed (Felis catus [12]) was 106 g.

For CN1CCC(=C2c3ccccc3C=Cn3cccc32)CC1.O=C(O)C(=O)O, the Average consumed (Felis catus [13]) was 148 g, the Average consumed (Felis catus [14]) was 66 g and the Average consumed (Felis catus [15]) was 69 g. It also gave an Average consumed (Felis catus [16]) of 43 g, an Average consumed (Felis catus [17]) of 100 g and an Average consumed (Felis catus [18]) of 126 g. It also gave an Average consumed (Felis catus [19]) of 134 g, an Average consumed (Felis catus [20]) of 133 g and an Average consumed (Felis catus [21]) of 166 g. For the same molecule, the Average consumed (Felis catus [22]) was 183 g, the Average consumed (Felis catus [23]) was 113 g and the Average consumed (Felis catus [24]) was 193 g.

With CN1CCC(=C2c3cc(C(=O)O)ccc3C=Cn3cccc32)CC1.Cl the Average consumed (Felis catus [25]) was 98 g, the Average consumed (Felis catus [26]) was 55 g and the Average consumed (Felis catus [27]) was 112 g. It also gave an Average consumed (Felis catus [28]) of 176 g, an Average consumed (Felis catus [29]) of 73 g and an Average consumed (Felis catus [30]) of 170 g. The Average consumed (Felis catus [31]) was 78 g, the Average consumed (Felis catus [32]) was 145 g and the Average consumed (Felis catus [33]) was 84 g. The Average consumed (Felis catus [34]) was 114 g, the Average consumed (Felis catus [35]) was 184 g and the Average consumed (Felis catus [36]) was 65 g.
